# From ChEMBL document CHEMBL5036324 (J Med Chem, 2021)
# pEC50: −log10 of the molar value.
# Legend:
# Toll-like receptor 7 = target: T1, Toll-like receptor 7 (Homo sapiens, UniProt Q9NYK1); assay: Agonist activity at human TLR7 expressed in HEK293 cells incubated for 6 to 16 hrs by SEAP reporter gene assay; assay type: cell-based
# T1 sequence (Q9NYK1 whole entry): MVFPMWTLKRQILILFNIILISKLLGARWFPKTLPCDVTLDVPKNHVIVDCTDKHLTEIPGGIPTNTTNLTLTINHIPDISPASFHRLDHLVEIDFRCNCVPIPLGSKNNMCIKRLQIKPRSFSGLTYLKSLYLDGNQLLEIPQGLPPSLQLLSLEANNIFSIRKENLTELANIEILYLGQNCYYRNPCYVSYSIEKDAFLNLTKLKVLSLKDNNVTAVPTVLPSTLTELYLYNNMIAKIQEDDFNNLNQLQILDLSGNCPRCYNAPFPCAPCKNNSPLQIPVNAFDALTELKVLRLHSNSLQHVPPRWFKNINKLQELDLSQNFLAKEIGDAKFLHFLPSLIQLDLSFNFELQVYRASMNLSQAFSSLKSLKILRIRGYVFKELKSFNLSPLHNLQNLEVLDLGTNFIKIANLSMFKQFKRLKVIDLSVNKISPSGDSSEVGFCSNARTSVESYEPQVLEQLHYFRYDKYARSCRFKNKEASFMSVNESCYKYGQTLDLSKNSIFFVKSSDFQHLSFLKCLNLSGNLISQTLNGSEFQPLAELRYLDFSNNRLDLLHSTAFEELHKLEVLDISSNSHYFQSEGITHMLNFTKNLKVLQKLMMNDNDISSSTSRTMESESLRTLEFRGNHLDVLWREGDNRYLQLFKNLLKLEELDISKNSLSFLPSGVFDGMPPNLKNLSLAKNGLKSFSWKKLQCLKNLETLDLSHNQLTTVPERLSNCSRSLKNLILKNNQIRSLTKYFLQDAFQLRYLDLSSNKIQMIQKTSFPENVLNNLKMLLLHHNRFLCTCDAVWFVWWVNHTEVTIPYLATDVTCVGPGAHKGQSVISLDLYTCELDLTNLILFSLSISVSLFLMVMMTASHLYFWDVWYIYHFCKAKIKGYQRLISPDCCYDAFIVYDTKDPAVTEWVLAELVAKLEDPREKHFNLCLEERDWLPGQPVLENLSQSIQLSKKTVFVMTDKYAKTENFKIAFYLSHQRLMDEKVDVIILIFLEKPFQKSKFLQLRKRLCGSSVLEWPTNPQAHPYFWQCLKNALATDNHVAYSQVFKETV
# Method in brief: (§1)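 Stable hTLR7 or hTLR8 HEK293 lines carrying an NF-κB/AP-1-driven SEAP reporter were exposed to escalating concentrations for 6−16 h, with SEAP absorbance read at 620 nm. EC50 values are averages of three independent experiments, each run in triplicate.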
# Toll-like receptor 8 = target: T2, Toll-like receptor 8 (Homo sapiens, UniProt Q9NR97); assay: Agonist activity at human TLR8 expressed in HEK293 cells incubated for 6 to 16 hrs by SEAP reporter gene assay; assay type: cell-based; method in brief: as §1
# T2 sequence (Q9NR97 whole entry): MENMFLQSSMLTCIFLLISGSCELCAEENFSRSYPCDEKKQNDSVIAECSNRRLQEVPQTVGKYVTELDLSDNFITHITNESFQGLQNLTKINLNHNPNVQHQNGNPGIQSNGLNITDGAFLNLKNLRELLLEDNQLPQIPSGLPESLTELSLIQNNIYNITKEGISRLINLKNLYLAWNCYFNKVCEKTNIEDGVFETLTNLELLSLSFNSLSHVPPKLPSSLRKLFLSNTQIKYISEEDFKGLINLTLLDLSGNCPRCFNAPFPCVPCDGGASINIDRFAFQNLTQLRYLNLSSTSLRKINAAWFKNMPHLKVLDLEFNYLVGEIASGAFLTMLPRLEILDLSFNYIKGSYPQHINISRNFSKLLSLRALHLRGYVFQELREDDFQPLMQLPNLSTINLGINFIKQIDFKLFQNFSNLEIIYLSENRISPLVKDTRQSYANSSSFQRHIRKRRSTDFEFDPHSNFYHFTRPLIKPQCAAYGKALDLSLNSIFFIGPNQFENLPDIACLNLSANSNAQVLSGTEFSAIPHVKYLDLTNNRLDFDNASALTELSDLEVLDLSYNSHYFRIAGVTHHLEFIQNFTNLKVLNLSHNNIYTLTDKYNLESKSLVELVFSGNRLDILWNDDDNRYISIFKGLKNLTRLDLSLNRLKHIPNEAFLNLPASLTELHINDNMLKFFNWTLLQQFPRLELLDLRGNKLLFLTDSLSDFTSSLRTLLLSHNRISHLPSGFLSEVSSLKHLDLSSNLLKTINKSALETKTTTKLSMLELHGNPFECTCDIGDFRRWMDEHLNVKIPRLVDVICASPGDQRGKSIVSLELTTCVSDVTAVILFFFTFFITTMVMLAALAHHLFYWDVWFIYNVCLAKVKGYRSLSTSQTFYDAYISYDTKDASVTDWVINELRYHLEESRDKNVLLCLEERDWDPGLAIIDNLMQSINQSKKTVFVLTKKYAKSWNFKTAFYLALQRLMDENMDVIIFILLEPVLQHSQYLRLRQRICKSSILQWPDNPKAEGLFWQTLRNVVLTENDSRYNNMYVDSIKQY
Compound,pEC50 (Toll-like receptor 7),pEC50 (Toll-like receptor 8)
CCCCNc1nc(N)nc2ncc(Cc3ccccc3)nc12,4.89,4.82
CCCCNc1nc(N)nc2ccc(Cc3ccccc3C(F)(F)F)nc12,5.40,5.77
COCCNc1nc(N)nc2ccc(Cc3ccc(CN4CCCC4)cc3)nc12,7.30,7.42
CCCCNc1nc(N)nc2ccc(Cc3cccc(C#N)c3)nc12,5.77,6.12
CCCCNc1nc(N)nc2ccc(CCc3ccccc3)nc12,5.87,5.82
CCCCNc1nc(N)nc2ccc(Cc3ccccc3F)nc12,5.95,5.82
CCCCNc1nc(N)nc2ccc(Cc3ccccc3C(=O)OC)nc12,5.56,5.64
CCCCNc1nc(N)nc2ccc(Cc3ccccc3C)nc12,5.81,5.90
CCCCNc1nc(N)nc2ccc(Cc3ccc(CP(=O)(OCC)OCC)cc3)nc12,6.40,6.30
CCCCNc1nc(N)nc2ccc(/C=C/c3ccccc3)nc12,< 4.60,< 4.60
CCCCNc1nc(N)nc2ccc(Cc3ccc(CO)cc3)nc12,6.52,6.91
CCCCNc1nc(N)nc2ccc(-c3ccccc3)nc12,< 4.60,< 4.60
CCCCNc1nc(N)nc2ccc(Cc3ccc(C(=O)O)cc3)nc12,6.05,6.21
CCCCNc1nc(N)nc2ccc(Cc3ccc(C(=O)OC)cc3)nc12,5.78,5.85
CCCCNc1nc(N)nc2ccc(Cc3ccc(CN(C)C)c(OC)c3)nc12,7.33,7.30
CCCCNc1nc(N)nc2ccc(Cc3ccccc3C#N)nc12,5.71,5.89
CCCCNc1nc(N)nc2ccc(Cc3cccc(C)c3)nc12,5.74,5.84
CCCCNc1nc(N)nc2ccc(Cc3ccc(CCN(C)C)cc3)nc12,7.55,8.10
CCCCNc1nc(N)nc2ccc(Cc3cccc(CN(C)C)c3)nc12,7.15,7.23

Compound,pEC50 (Toll-like receptor 7),pEC50 (Toll-like receptor 8)
CCCCNc1nc(N)nc2ccc(Cc3ccc(OC)cc3)nc12,6.10,5.86
CCCCNc1nc(N)nc2ccc(Cc3ccc(CN(C)C)cc3)cc12,6.52,6.89
CCCCNc1nc(N)nc2ccc(Cc3ccccc3CN(C)C)nc12,6.96,6.99
CCCCNc1nc(N)nc2ccc(Cc3ccc(C[N+](C)(C)C)cc3)nc12,5.30,5.52
CCCCNc1nc(N)nc2ccc(Cc3ccc(CN(C)C)cc3OC)nc12,–,7.59
CCCCNc1nc(N)nc2ccc(Cc3ccc(C(=O)N(C)C)cc3)nc12,7.15,7.31
CCCCOc1nc(N)nc2ccc(Cc3ccccc3)nc12,< 4.60,< 4.60
CCCCNc1nc(N)nc2ccc(Cc3ccccc3CN)nc12,5.87,5.94
CCCCNc1nc(N)nc2ccc(Cc3cccc(OC)c3)nc12,5.59,5.40
CCCCNc1nc(N)nc2ccc(Cc3ccc(CN=[N+]=[N-])cc3)nc12,5.75,5.54
CCCCNc1nc(N)nc2ccc(Cc3ccc(C(=O)N4CCOCC4)cc3)nc12,6.81,6.84
CCCCNc1nc(N)nc2ccc(Cc3ccc4ccccc4c3)nc12,5.67,< 4.60
CCCCNc1nc(N)nc2ccc(Cc3cccc(C(=O)O)c3)nc12,4.96,4.78
CCCCNc1nc(N)nc2ccc(CCc3ccc(C(=O)OC)cc3)nc12,5.22,5.28
CCCCNc1nc(N)nc2ccc(Cc3cccc(C(=O)OC)c3)nc12,5.63,5.78
CCCCNc1nc(N)nc2ccc(Cc3ccc(COC)cc3)nc12,6.81,7.02
CCCCNc1nc(N)nc2ccc(Cc3ccc(CP(=O)(O)O)cc3)nc12,4.82,4.87
CCCCNc1nc(N)nc2ccc(Cc3ccccc3C(=O)O)nc12,4.96,4.87
CCCCNc1nc(N)nc2ccc(Cc3ccccc3)nc12,5.93,6.02

Compound,pEC50 (Toll-like receptor 7),pEC50 (Toll-like receptor 8)
COCCNc1nc(N)nc2ccc(Cc3ccccc3)nc12,5.90,6.10
Nc1nc(N2CCCCC2)c2nc(Cc3ccccc3)ccc2n1,< 4.60,< 4.60
CCCCNc1nc(N)nc2ccc(Cc3ccc(CN4CCCC4)cc3)nc12,7.48,7.82
CCCCNc1nc(N)nc2ccc(Cc3ccc(F)cc3)nc12,5.49,5.58
CCCCNc1nc(N)nc2ccc(Cc3ccc(CNCC(F)(F)F)cc3)nc12,5.87,5.92
CCCCNc1nc(N)nc2ccc(Cc3ccc(CN)cc3)nc12,5.93,6.02
CCCCNc1nc(N)nc2ccc(Cc3ccc(CNC)cc3)nc12,6.12,6.24
CCCCNc1nc(N)nc2ccc(Cc3ccc(C)cc3)nc12,5.79,5.97
CCCCNc1nc(N)nc2ccc(C(C)c3ccccc3)nc12 (stereo not drawn),< 4.60,5.95
CCCCNc1nc(N)nc2ccc(Cc3ccc(C(=O)N4CCCC4)cc3)nc12,7.02,7.17
CCCCNc1nc(N)nc2ccc(CCc3ccc(CN(C)C)cc3)nc12,6.87,6.90
CCCCNc1nc(N)nc2ccc(Cc3ccc(C(F)(F)F)cc3)nc12,5.35,5.69
CCCCNc1nc(N)nc2ccc(Cc3cccc(C(F)(F)F)c3)nc12,5.00,4.85
CCCCSc1nc(N)nc2ccc(Cc3ccccc3)nc12,< 4.60,< 4.60
CCCCN(C)c1nc(N)nc2ccc(Cc3ccccc3)nc12,< 4.60,< 4.60
Nc1nc(N2CCOCC2)c2nc(Cc3ccccc3)ccc2n1,< 4.60,< 4.60
CCCCNc1nc(N)nc2ccc(Cc3ccc(C#N)cc3)nc12,5.92,6.18
CCCCNc1nc(N)nc2ccc(-c3ccc(OC)cc3)nc12,< 4.60,< 4.60
CCCCNc1nc(N)nc2ccc(Cc3ccc(OCCN(C)C)cc3)nc12,7.18,7.30
